Laboratory results as given in ChEMBL document CHEMBL1142319, “New antitumor imidazo[2,1-b]thiazole guanylhydrazones and analogues” (2008).
Active and inactive are the calls of the source. No cut-off for these calls is given here.

Legend:
[1] = test system: Cancer cell lines; experiment: Inhibition of human breast cancer cells; format: functional; settings: for TGI: read-out: pTGI (converted)
How it was run: (§1)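 NCI 60-cell-line panel, with results grouped by tissue subpanel. Compounds dissolved in DMSO and tested at five 10-fold dilutions, top concentration 10^-4 M. Values given as -log molar concentration for 50% growth inhibition (pGI50), total growth inhibition (pTGI) and 50% cell kill (pLC50), with subpanel means calculated.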

[2] = test system: Cancer cell lines; experiment: Inhibition of human CNS cancer cells; format: functional; settings: for TGI: read-out: pTGI (converted); how it was run: as §1
[3] = test system: Cancer cell lines; experiment: Inhibition of human prostate cancer cells; format: functional; settings: for TGI: read-out: pTGI (converted); how it was run: as §1
[4] = test system: Melanoma cell; experiment: Inhibition of human melanoma cells; format: functional; settings: for TGI: read-out: pTGI (converted); how it was run: as §1
[5] = test system: HL-60; experiment: Cell cycle arrest in human HL60 cells assessed as accumulation at G2/M phase at 2 uM; format: functional
How it was run: (§2)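 HL-60 cells kept in RPMI 1640 with 10% FBS and 2 mM glutamine at 37 °C, 5% CO2. Treated 24 h at 2 µM from DMSO stock diluted in medium. Cells fixed in cold 70% ethanol and stained with propidium iodide 50 µg/mL plus RNAase 10 µg/mL for 30 min. DNA profiles read by flow cytometry on ≥10 000 cells, and phase percentages calculated.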

[6] = test system: Leukemia cell; experiment: Inhibition of human leukemia cells; format: functional; settings: for TGI: read-out: pTGI (converted); how it was run: as §1
[7] = test system: Cancer cell lines; experiment: Inhibition of human colon cancer cells; format: functional; settings: for TGI: read-out: pTGI (converted); how it was run: as §1
[8] = test system: HL-60; experiment: Induction of cell death in human HL60 cells at 2 uM by propidium iodide staining method; format: functional
How it was run: (§3)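 HL-60 cells in RPMI 1640 with 10% FBS and 2 mM glutamine at 37 °C, 5% CO2, exposed for 24 h to compound diluted in medium from DMSO. Cells were counterstained with propidium iodide (5 µg/mL) for plasma membrane integrity and analysed by flow cytometry. The readout is the percentage of PI-positive cells.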

[9] = test system: HL-60; experiment: Cell cycle arrest in human HL60 cells assessed as accumulation at G0/G1 phase at 2 uM; format: functional; how it was run: as §2
[10] = test system: HL-60; experiment: Cell cycle arrest in human HL60 cells assessed as accumulation at S phase at 2 uM; format: functional; how it was run: as §2
[11] = test system: HL-60; experiment: Effect on cell growth in human HL60 cells assessed as cell number per mL at 2 uM; format: functional; set-up: scale not given here
How it was run: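 HL-60 cells in RPMI 1640 with 10% FBS and 2 mM glutamine, 37 °C, 5% CO2, doubling time about 24 h. Exposed 24 h to 2 µM compound diluted from DMSO into medium. Cells per mL counted with a Coulter counter.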

[12] = test system: Cancer cell lines; experiment: Inhibition of human non-small cell lung cancer cells; format: functional; settings: for TGI: read-out: pTGI (converted); how it was run: as §1
[13] = test system: Cancer cell lines; experiment: Inhibition of human renal cancer cells; format: functional; settings: for TGI: read-out: pTGI (converted); how it was run: as §1
[14] = test system: Cancer cell lines; experiment: Inhibition of human ovarian cancer cells; format: functional; settings: for TGI: read-out: pTGI (converted); how it was run: as §1
[15] = molecular target: T1, S-adenosylmethionine decarboxylase proenzyme (Homo sapiens) (UniProt P17707); experiment: Inhibition of human S-adenosyl methionine decarboxylase in HL60 cells at 1 to 100 uM; format: cell-based; settings: HL-60
T1 sequence (whole entry): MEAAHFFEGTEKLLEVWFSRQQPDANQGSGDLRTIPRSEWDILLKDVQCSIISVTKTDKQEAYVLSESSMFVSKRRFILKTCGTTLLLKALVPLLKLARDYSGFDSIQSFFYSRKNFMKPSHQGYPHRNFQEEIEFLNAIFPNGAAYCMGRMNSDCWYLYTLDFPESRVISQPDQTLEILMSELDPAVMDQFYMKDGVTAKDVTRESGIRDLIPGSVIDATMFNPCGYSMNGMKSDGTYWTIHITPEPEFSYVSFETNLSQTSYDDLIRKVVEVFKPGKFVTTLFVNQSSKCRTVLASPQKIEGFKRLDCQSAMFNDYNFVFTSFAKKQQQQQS

[16] = test system: HL-60; experiment: Increase in peroxide formation in human HL60 cells at 5 uM after 3 hrs; format: functional, cell-based
How it was run: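 Intracellular peroxides measured in HL-60 cells after 3 h at 5 µM. Cells incubated with 5 µM DCF-DA for 30 min at 37 °C, then read by flow cytometry. Mean ± SEM of triplicates.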

[17] = test system: HL-60; experiment: Effect on energy metabolism assessed as increase in AMP/ATP ratio in human HL60 cells at 5 uM after 3 hrs; format: functional, cell-based
How it was run: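 HL-60 cells treated 3 h with 5 µM. Adenine nucleotide levels measured and the AMP/ATP ratio calculated from them. Mean ± SEM of triplicate determinations.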

[18] = test system: HL-60; experiment: Induction of apoptosis in human HL60 cells assessed as caspase activity after 4 hrs; format: functional, cell-based
How it was run: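 HL-60 cells treated 4 h across a range of concentrations. DEVD-cleaving caspase (DEVDase) activity measured fluorimetrically in cell extracts. One typical experiment shown, repeated at least twice.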

[19] = test system: HL-60; experiment: Disruption of mitochondrial membrane potential in human HL60 cells at 5 uM after 1 hr; format: functional, cell-based
How it was run: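 HL-60 cells exposed to 5 µM for 1 h, then loaded with 40 nM DiOC6 for 40 min at 1 × 10⁶ cells/mL, 37 °C, in the dark. Mitochondrial membrane potential read by flow cytometry. Mean ± SEM of triplicate determinations.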

[20] = test system: HL-60; experiment: Induction of apoptosis in human HL60 cells assessed as chromatin condensation at 5 uM after 3 hrs; format: functional, cell-based
How it was run: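 HL-60 cells on glass coverslips treated 3 h with 5 µM. Cells fixed in 4% paraformaldehyde in PBS and stained with Hoechst 0.1 µg/mL. Nuclear morphology (chromatin condensation, apoptotic bodies) scored by fluorescence microscopy. Experiment repeated at least twice.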

[21] = test system: HL-60; experiment: Induction of cell death in human HL60 cells assessed as LDH release at 5 uM after 24 hrs; format: functional, cell-based
How it was run: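 HL-60 cells exposed 24 h to 5 µM. Medium aliquots collected and LDH activity determined spectrophotometrically from NADH at 340 nm. One typical experiment shown, repeated at least twice.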

[22] = test system: HL-60; experiment: Effect on cell growth in human HL60 cells assessed as cell number per mL at 10 uM; format: functional
How it was run: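 HL-60 cells grown in RPMI 1640 with 10% FBS and 2 mM glutamine at 37 °C, 5% CO2 (doubling time about 24 h). Compound was taken from a DMSO stock, diluted in medium and applied for 24 h. Growth was assessed by Coulter cell counting, reported as cells/mL.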

[23] = test system: HL-60; experiment: Cell cycle arrest in human HL60 cells assessed as accumulation at S phase at 10 uM; format: functional
How it was run: (§4)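 HL-60 cells growing exponentially in RPMI 1640 with 10% FBS and 2 mM glutamine at 37 °C under 5% CO2. Compound was dissolved in DMSO, diluted in medium and applied for 24 h. Cells were fixed in cold 70% ethanol and stained with 50 µg/mL propidium iodide plus 10 µg/mL RNase for 30 min. DNA content was read by flow cytometry (≥10,000 cells) and the percentage of cells in each phase calculated.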

[24] = test system: HL-60; experiment: Cell cycle arrest in human HL60 cells assessed as accumulation at G0/G1 phase at 10 uM; format: functional; how it was run: as §4
[25] = test system: HL-60; experiment: Induction of cell death in human HL60 cells at 10 uM by propidium iodide staining method; format: functional; how it was run: as §3
[26] = test system: HL-60; experiment: Cell cycle arrest in human HL60 cells assessed as accumulation at G2/M phase at 10 uM; format: functional; how it was run: as §4

Row | Compound | GI50 [1] | TGI [1] | GI50 [2] | TGI [2] | GI50 [3] | TGI [3] | GI50 [4] | TGI [4] | Activity [5] | GI50 [6] | TGI [6] | GI50 [7] | TGI [7] | Activity [8] | GI50 [12] | TGI [12] | GI50 [13] | TGI [13] | GI50 [14] | TGI [14] | further results
1 | Cc1cn2c(/C=N/NC(=N)N)c(-c3cc(Cl)sc3Cl)nc2s1 | 1.23 µM | 2.63 µM | 1.12 µM | 4.37 µM | 0.794 µM | 1.48 µM | 1.05 µM | 3.09 µM | 14.7% | 0.891 µM | 1.78 µM | 1.02 µM | 3.98 µM | 7.4% | 1.1 µM | 3.63 µM | 1.23 µM | 3.02 µM | 1.02 µM | 2.34 µM | Activity [9]: 35.3%; Activity [10]: 50%; Activity [11]: 750
2 | COc1cc([N+](=O)[O-])c(OC)cc1-c1nc2sc(Cl)cn2c1/C=N\NC1=NCCN1 | 1.82 µM | 42.7 µM | 0.646 µM | 2.09 µM | 0.759 µM | 1.15 µM | 1.26 µM | 3.89 µM | 15.1% | 2.63 µM |  | 0.501 µM | 2.95 µM | 22% | 0.933 µM | 4.79 µM | 1.35 µM | 3.39 µM | 0.741 µM | 1.86 µM | Activity [15]: Active; Activity [16]: Active; Activity [17]: Active; Activity [9]: 33.1%; Activity [10]: 51.9%; Activity [18]: Dose-dependent effect; Activity [11]: 485; Activity [19]: Active; Activity [20]: Active; Activity [21]: Active
3 | Cc1cn2c(/C=N/NC3=NCCN3)c(-c3ccc(Cl)c([N+](=O)[O-])c3)nc2s1 | 1.82 µM | 7.59 µM | 1.07 µM | 4.27 µM | 1.15 µM | 2.95 µM | 0.977 µM | 2.4 µM | 15% | 0.676 µM | 6.17 µM | 1.2 µM | 10 µM | 11.9% | 1.55 µM | 6.03 µM | 1.45 µM | 3.72 µM | 1.41 µM | 3.39 µM | Activity [9]: 31.3%; Activity [10]: 53.7%; Activity [11]: 780
4 | CC(/C=N/NC(=N)N)=N\NC(=N)N [MITOGUAZONE] | 15.8 µM | 316 µM | 20 µM | 251 µM | 100 µM | 1580 µM | 39.8 µM | 316 µM |  | 7.94 µM | 631 µM | 12.6 µM | 501 µM |  | 25.1 µM | 316 µM | 20 µM | 501 µM | 15.8 µM | 316 µM | Activity [22]: 702; Activity [23]: 40.9%; Activity [24]: 43.6%; Activity [25]: 5.2%; Activity [26]: 15.5%
5 | COc1cc([N+](=O)[O-])c(OC)cc1-c1nc2sc(Cl)cn2c1/C=N\Nc1ccccn1 | 17.4 µM | 41.7 µM | 15.5 µM | 30.2 µM | 16.2 µM |  | 33.1 µM | 46.8 µM |  | 9.12 µM | 35.5 µM | 44.7 µM |  |  | 25.7 µM |  | 13.5 µM | 30.9 µM | 20 µM | 33.1 µM | 
6 | Cc1cc(-c2nc3n(c2/C=N/NC(=N)N)CCS3)c(C)s1 | 24 µM | 41.7 µM | 18.6 µM | 34.7 µM | 15.5 µM | 30.9 µM | 15.5 µM | 29.5 µM |  | 20.9 µM |  | 13.8 µM | 29.5 µM |  | 17 µM | 35.5 µM | 17.4 µM | 38 µM | 24 µM | 47.9 µM | 
7 | Cc1cn2c(/C=N/NC(=N)NN)c(-c3ccc(Cl)c([N+](=O)[O-])c3)nc2s1 | 1.55 µM | 5.37 µM | 1.12 µM | 2.95 µM | 3.39 µM | 9.55 µM | 1.82 µM | 4.57 µM | 13.1% | 6.31 µM |  | 0.955 µM | 2.09 µM | 7.8% | 2.4 µM | 9.77 µM | 3.24 µM | 8.51 µM | 1.29 µM | 3.72 µM | Activity [9]: 35%; Activity [10]: 51.9%; Activity [11]: 760
8 | Cc1nn2c(/C=N/NC(=N)N)c(-c3ccc(Cl)c([N+](=O)[O-])c3)nc2s1 | 1.02 µM | 6.92 µM | 1.23 µM | 9.77 µM | 1.1 µM | 2.63 µM | 1.45 µM | 2.95 µM | 16.5% | 0.575 µM | 3.63 µM | 0.646 µM | 2.82 µM | 31% | 3.31 µM | 11.5 µM | 1.23 µM | 3.63 µM | 1.48 µM | 4.27 µM | Activity [15]: Active; Activity [16]: Active; Activity [17]: Active; Activity [9]: 29.9%; Activity [10]: 53.6%; Activity [18]: Dose-dependent effect; Activity [11]: 410; Activity [19]: Active; Activity [20]: Active; Activity [21]: Active
